Test [1] has as its target T1, Adenosine receptor A1 (Homo sapiens, UniProt P30542).
T1 sequence (P30542 whole entry): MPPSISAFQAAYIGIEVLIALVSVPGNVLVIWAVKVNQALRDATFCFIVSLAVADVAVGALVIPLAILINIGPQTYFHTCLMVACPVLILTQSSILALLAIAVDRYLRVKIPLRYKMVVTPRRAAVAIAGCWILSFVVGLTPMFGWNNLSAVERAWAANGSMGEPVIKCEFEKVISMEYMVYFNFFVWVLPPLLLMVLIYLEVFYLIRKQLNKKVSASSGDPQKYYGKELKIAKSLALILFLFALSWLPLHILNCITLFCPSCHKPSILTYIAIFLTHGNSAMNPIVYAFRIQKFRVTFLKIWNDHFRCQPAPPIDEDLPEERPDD
The test can be described thus: Displacement of [3H]-DPCPX from human adenosine A1 receptor expressed in CHO cells after 30 mins by scintillation counting. The format is cell-based. The method in brief:
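CHO-hA1 membranes at 10.8 μg protein/well, pretreated with adenosine deaminase (2 U/mL, 30 min, 37 C), were incubated with 1 nM [3H]-DPCPX in 50 mM Tris/HCl pH 7.4 for 30 min at 25 C across 10 compound concentrations. Filtration on PEI-soaked GF/B, scintillation counting. Nonspecific binding by CGS15943. Ki by Cheng-Prusoff. Means of ≥2 determinations.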

The species named for test [2] is Homo sapiens. The test can be described thus: Selectivity ratio of Ki for human adenosine A1 receptor to Ki for human adenosine A2A receptor.
In test [3] the target is Adenosine receptor A2a (Homo sapiens, UniProt P29274). The test can be described thus: Displacement of [3H]-ZM241385 from human adenosine A2A receptor expressed in high five cells after 30 mins by scintillation counting.
For test [4], the target named is T2, Adenosine receptor A1 (Homo sapiens) (UniProt P30542).
T2 sequence (whole entry): T1 sequence (P30542 whole entry)
As to the kind of experiment: Displacement of [3H]-DPCPX from human adenosine A1 receptor expressed in CHO cells at 10 uM after 30 mins by scintillation counting. The format is cell-based.

Sequence of Adenosine receptor A2a (P29274 whole entry): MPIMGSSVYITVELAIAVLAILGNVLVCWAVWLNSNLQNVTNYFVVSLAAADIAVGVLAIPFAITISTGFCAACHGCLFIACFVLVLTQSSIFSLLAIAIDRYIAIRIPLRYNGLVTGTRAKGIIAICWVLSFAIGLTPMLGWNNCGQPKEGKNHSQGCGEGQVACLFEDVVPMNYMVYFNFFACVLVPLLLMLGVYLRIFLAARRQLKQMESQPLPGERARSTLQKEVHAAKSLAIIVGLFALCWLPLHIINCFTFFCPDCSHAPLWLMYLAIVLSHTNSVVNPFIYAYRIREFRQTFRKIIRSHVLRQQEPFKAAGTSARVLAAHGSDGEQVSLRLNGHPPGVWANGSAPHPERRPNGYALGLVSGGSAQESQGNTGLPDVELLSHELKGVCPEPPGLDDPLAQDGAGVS

With `Cc1cc(C(=O)Nc2nccs2)ccc1NC(=O)CC(C)(C)C`, the figures for the Ki in test [1] and in test [3] were 460 nM and 19 nM, respectively. In addition, the Ratio Ki in test [2] is 24.

Turning to `Cc1cc(C(=O)Nc2nccs2)cc(Cl)c1NC(=O)CC(C)(C)C`, the Ki in test [1] was 580 nM; in test [3], 32 nM. The Ratio Ki in test [2] was determined as 18.

Consider `CC(C)(C)CNC(=O)c1ccc(C(=O)Nc2nccs2)cc1`, for which the Ki in test [3] was 110 nM.

Regarding `COc1cc(NC(=O)CC(C)(C)C)ccc1C(=O)Nc1nccs1`, the Ki in test [1] is 1100 nM; in test [3] it was 50 nM. The Ratio Ki in test [2] came out at 22.

`CCC(=O)Nc1ccc(C(=O)Nc2nccs2)cc1` came in with a Ki in test [3] of 890 nM. Moreover, in test [4], the inhibition amounted to 31%.

Consider `CC(C)(C)CC(=O)Nc1ccc(C(=O)Nc2ncc(Cl)s2)cc1`, for which the Ki in test [1] turned out to be 220 nM; in test [3], 28 nM.

Consider `COc1c(C(=O)Nc2nccs2)ccc(NC(=O)CC(C)(C)C)c1F`, for which the Ki in test [1] was found to be 220 nM; in test [3] it was 12 nM. Besides, the Ratio Ki in test [2] came to 18.

In the case of `CC(C)(C)CC(=O)Nc1ccc(C(=O)Nc2nccs2)c(Cl)c1`, the Ki in test [3] amounted to 180 nM. The inhibition in test [4] is 14%.

In test [3], `Cc1nc(NC(=O)c2ccc(NC(=O)CC(C)(C)C)cc2)sc1C` displayed a Ki of 220 nM.

Turning to `CC(C)(C)CC(=O)Nc1ccc(C(=O)Nc2nccs2)cc1F`, the Ki in test [1] was 650 nM; in test [3], 9.2 nM. Moreover, in test [2], the Ratio Ki came to 71.

On to `Cc1cnc(NC(=O)c2ccc(NC(=O)CC(C)(C)C)cc2)s1`, for which the values for the Ki in test [1] and in test [3] were 1100 nM and 120 nM, respectively.

In test [3], `Cc1cc(NC(=O)CC(C)(C)C)ccc1C(=O)Nc1nccs1` displayed an inhibitory constant (Ki) of 200 nM. For the same compound, the inhibition in test [4] was 36%.

Regarding `CC(C)(C)CC(=O)Nc1ccc(C(=O)Nc2nccs2)cc1Cl`, the Ki was 210 nM in test [1] and 22 nM in test [3]. In addition, in test [2], the Ratio Ki came to 10.

Consider `COc1cc(C(=O)Nc2nccs2)ccc1NC(=O)CC(C)(C)C`, for which the figures for the Ki in test [1] and in test [3] were 340 nM and 17 nM, respectively. Besides, the Ratio Ki in test [2] is 20.

For `CC(C)C(=O)Nc1ccc(C(=O)Nc2nccs2)cc1`, in test [3], the affinity, expressed as Ki, was 300 nM.

Values taken from ChEMBL document CHEMBL1671809, “Discovery of phosphoric acid mono-{2-[(E/Z)-4-(3,3-dimethyl-butyrylamino)-3,5-difluoro-benzoylimino]-thiazol-3-ylmethyl} ester (Lu AA47070): a phosphonooxymethylene prodrug of a potent and selective hA(2A) receptor antagonist” (J Med Chem, 2011).
